Test results: ChEMBL document CHEMBL1139119, “Anti-mycobacterial activity of a bis-sulfonamide” (2007)
Values after ≈ are worked out from the molar mass of the structure shown. Active and inactive are the calls of the source. The calls are words filed in the database; no cut-off is given here.

How the values were obtained:
Type in all cases: functional
Vibrio harveyi = experiment: Antimicrobial activity against Vibrio harveyi
Outline: (§1)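 Overnight bacterial culture diluted 1000-fold into fresh medium the next day, then exposed to compound at five doses (100, 25, 6.25, 1.56, 0.39 μg/mL) in DMSO (final 1% v/v). DMSO-only and ampicillin no-growth controls were included. Incubated overnight at 37 °C in duplicate. Scored as % growth inhibition, averaged over two independent determinations, giving MIC50.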

Candida albicans [1] = experiment: Antimicrobial activity against Candida albicans
Staphylococcus aureus = experiment: Antimicrobial activity against Staphylococcus aureus; outline: as §1
[2] = test system: Mycolicibacterium smegmatis; experiment: Antimicrobial activity against Mycobacterium smegmatis
Escherichia coli = experiment: Antimicrobial activity against Escherichia coli
[3] = test system: Mycolicibacterium smegmatis; experiment: Growth inhibition of Mycobacterium smegmatis at 100 ug/ml
Candida albicans [4] = experiment: Growth inhibition of Candida albicans at 25 ug/ml
[5] = test system: Mycolicibacterium smegmatis; experiment: Growth inhibition of Mycobacterium smegmatis at 25 ug/ml
Candida albicans [6] = experiment: Growth inhibition of Candida albicans at 100 ug/ml

Compound	MIC50 [2] [µg/mL]	Activity (Vibrio harveyi)	Activity (Candida albicans [1])	Activity (Staphylococcus aureus)	other results
CC1(C)S[C@@H]2[C@H](NC(=O)[C@H](N)c3ccccc3)C(=O)N2[C@H]1C(=O)O [AMPICILLIN]	–	–	–	–	MIC50 (Vibrio harveyi): 500 µg/mL (≈ 1430 µM); MIC50 (Staphylococcus aureus): 500 µg/mL (≈ 1430 µM); MIC50 (Escherichia coli): 500 µg/mL (≈ 1430 µM)
Nc1ccc(S(N)(=O)=O)cc1 [SULFANILAMIDE]	> 100	inactive	inactive	inactive	–
C#CCOC(=O)c1ccc(S(N)(=O)=O)cc1	> 100	inactive	inactive	inactive	–
[N-]=[N+]=Nc1ccc(S(N)(=O)=O)cc1	–	inactive	inactive	inactive	–
C#CCNC(=O)c1ccc(S(N)(=O)=O)cc1	> 100	inactive	inactive	inactive	–

Now from value to compound, other results behind:

MIC50 [2] [µg/mL]	Compound	Activity (Vibrio harveyi)	Activity (Candida albicans [1])	Activity (Staphylococcus aureus)	other results
> 100	NS(=O)(=O)c1ccc(-n2cc(CO)nn2)cc1	inactive	inactive	inactive	–
500 (≈ 860 µM)	CN[C@@H]1[C@H](O[C@H]2[C@H](O[C@H]3[C@H](O)[C@@H](O)[C@H](N=C(N)N)[C@@H](O)[C@@H]3N=C(N)N)O[C@@H](C)[C@]2(O)C=O)O[C@@H](CO)[C@H](O)[C@H]1O [STREPTOMYCIN]	–	–	–	–
> 100	NS(=O)(=O)c1ccc(C(=O)O)cc1 [CARZENIDE]	inactive	inactive	inactive	–
100 (≈ 229 µM)	NS(=O)(=O)c1ccc(C(=O)NCc2cn(-c3ccc(S(N)(=O)=O)cc3)nn2)cc1	inactive	inactive	inactive	–
< 25	NS(=O)(=O)c1ccc(C(=O)OCc2cn(-c3ccc(S(N)(=O)=O)cc3)nn2)cc1	inactive	–	inactive	inhibition at 100 µg/mL [3]: 92%; MIC50 (Candida albicans [1]): 100 µg/mL (≈ 229 µM); inhibition at 25 µg/mL (Candida albicans [4]): 36%; inhibition at 25 µg/mL [5]: 68%; inhibition at 100 µg/mL (Candida albicans [6]): 49%
